In article PMC7686114 (Bioorganic chemistry, 2020):
“Also recorded” adds a separate entry of the source. Read-outs that look alike come from different tables or passages of the source.

Key:
human recombinant PDE5 = human recombinant PDE5 (Homo sapiens, UniProt O76074); test: PDE5 inhibition, IMAP fluorescence polarization assay; type: biochemical
[1] = test system: intracellular cGMP levels in HEK293 cells; test: Luciferase cGMP biosensor assay; type: cell-based, human
Method in brief: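 HEK293 cells stably expressing a GloSensor cGMP-40F construct (human PDE5A GAF-A fused to firefly luciferase) were G418-selected. Cells were seeded at 6×10⁴/well and attached overnight in DMEM + 10% FBS at 37°C, 5% CO2. They were preincubated at room temperature in CO2-independent medium with 10% FBS and 5 mmol/L luciferin. 50 μM sodium nitroprusside was added together with test compound, and luminescence was read every minute for 1 h.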

[2] = test system: all other PDE isozymes, including PDE6 and PDE11; test: PDE isozyme selectivity panel; type: biochemical, human; conditions: concentrations up to 50 μM
PDE7A = PDE7A (Homo sapiens, UniProt Q13946); test: PDE isoform selectivity, IMAP FP assay; type: biochemical; conditions: read-out: % inhibition at 50 μM, PDE7A (cAMP)
Method in brief: (§1)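 Recombinant PDE enzymes were used at concentrations set empirically to give EC80 activity, in 10 mM Tris-HCl pH 7.4, 10 mM MgCl2, 0.1 mg/mL BSA. Test compound was preincubated with enzyme for 60 min at 30°C. TAMRA-cGMP (ex530/em590) or FAM-cAMP (ex485/em530), 50 nmol/L final, was then added for 30 min at 30°C. IMAP binding reagent followed for 10 min at 30°C, and fluorescence polarization was read.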

PDE10A = PDE10A (Homo sapiens, UniProt Q9Y233); test: PDE isoform selectivity, IMAP FP assay; type: biochemical
Sequence of PDE10A (Q9Y233 whole entry, canonical isoform): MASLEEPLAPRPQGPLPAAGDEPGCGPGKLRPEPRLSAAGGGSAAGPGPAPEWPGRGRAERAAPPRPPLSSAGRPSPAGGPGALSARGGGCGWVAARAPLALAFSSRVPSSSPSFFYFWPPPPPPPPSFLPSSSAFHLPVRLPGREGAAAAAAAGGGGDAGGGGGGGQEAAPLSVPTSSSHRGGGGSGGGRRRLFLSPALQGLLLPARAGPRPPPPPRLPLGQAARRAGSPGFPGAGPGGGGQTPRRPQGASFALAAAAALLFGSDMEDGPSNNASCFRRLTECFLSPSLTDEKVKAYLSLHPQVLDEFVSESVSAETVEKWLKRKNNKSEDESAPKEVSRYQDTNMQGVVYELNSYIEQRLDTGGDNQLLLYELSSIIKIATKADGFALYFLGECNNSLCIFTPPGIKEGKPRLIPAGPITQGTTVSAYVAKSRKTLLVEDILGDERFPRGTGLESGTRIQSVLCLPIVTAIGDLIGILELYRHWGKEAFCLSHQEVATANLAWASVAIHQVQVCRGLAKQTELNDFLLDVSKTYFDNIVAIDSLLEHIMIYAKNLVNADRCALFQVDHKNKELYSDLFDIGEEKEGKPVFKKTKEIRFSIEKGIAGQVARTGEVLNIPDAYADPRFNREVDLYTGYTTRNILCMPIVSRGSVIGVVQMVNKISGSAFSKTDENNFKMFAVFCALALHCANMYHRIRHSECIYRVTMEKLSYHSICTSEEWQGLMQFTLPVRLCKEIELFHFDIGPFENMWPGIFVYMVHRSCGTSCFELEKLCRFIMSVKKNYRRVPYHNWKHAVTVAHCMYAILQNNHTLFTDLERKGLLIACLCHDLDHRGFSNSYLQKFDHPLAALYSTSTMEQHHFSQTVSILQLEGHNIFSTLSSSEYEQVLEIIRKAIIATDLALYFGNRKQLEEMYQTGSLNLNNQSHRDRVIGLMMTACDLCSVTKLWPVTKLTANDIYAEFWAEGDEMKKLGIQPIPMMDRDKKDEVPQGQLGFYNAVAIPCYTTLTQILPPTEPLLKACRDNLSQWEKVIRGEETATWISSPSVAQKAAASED
Method in brief: as §1

PDE6C = PDE6C (Homo sapiens, UniProt P51160); test: PDE isoform selectivity, IMAP FP assay; type: biochemical; conditions: read-out: % inhibition at 50 μM, PDE6C (cGMP)
Method in brief: as §1

PDE9A = PDE9A (Homo sapiens, UniProt O76083); test: PDE isoform selectivity, IMAP FP assay; type: biochemical; conditions: read-out: % inhibition at 50 μM, PDE9A (cGMP)
Method in brief: as §1

PDE3A = PDE3A (Homo sapiens, UniProt Q14432); test: PDE isoform selectivity, IMAP FP assay; type: biochemical
Sequence of PDE3A (Q14432 whole entry, canonical isoform): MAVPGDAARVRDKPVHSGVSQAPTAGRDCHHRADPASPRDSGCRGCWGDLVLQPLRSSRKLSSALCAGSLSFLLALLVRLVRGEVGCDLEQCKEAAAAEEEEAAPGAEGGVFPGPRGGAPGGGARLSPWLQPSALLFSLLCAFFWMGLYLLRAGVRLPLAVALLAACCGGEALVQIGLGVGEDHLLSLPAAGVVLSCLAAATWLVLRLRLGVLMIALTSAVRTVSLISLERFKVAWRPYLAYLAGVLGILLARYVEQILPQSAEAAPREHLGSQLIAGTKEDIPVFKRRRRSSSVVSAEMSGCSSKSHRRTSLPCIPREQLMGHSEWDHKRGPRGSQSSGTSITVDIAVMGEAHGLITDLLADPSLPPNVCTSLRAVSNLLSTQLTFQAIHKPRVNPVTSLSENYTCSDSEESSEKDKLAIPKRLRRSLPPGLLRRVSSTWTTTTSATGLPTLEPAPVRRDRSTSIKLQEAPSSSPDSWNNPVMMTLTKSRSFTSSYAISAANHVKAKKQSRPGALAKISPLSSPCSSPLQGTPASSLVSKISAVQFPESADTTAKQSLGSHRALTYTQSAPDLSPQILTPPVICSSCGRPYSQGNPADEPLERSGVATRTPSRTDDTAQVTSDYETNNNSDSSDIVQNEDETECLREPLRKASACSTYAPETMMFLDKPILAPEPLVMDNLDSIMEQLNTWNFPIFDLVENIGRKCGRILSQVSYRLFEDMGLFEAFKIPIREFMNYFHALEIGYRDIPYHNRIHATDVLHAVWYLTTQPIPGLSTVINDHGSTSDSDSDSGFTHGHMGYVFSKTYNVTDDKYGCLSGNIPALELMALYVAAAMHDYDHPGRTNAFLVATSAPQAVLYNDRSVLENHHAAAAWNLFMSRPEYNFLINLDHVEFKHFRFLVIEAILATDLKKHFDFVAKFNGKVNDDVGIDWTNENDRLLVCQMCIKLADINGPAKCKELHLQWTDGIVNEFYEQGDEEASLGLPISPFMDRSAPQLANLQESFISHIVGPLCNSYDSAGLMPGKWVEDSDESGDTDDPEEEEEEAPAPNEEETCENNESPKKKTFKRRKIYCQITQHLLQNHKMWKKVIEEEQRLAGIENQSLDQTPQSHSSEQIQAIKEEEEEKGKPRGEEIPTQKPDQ
Method in brief: as §1

PDE1A = PDE1A (Homo sapiens, UniProt P54750); test: PDE isoform selectivity, IMAP FP assay; type: biochemical
Sequence of PDE1A (P54750 whole entry, canonical isoform): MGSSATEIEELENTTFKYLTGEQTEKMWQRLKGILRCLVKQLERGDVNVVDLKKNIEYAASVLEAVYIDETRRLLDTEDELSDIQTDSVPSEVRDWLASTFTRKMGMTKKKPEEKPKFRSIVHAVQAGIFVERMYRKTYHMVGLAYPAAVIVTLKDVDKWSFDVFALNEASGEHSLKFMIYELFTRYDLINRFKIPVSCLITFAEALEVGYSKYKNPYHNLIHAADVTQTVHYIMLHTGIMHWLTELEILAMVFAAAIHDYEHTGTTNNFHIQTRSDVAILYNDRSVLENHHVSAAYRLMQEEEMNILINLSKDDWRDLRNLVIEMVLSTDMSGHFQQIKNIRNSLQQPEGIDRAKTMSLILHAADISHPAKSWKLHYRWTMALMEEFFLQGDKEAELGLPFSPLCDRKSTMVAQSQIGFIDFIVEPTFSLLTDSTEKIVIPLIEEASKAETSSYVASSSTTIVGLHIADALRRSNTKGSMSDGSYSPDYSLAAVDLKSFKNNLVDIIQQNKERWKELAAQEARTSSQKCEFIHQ
Method in brief: as §1

PDE8A = PDE8A (Homo sapiens, UniProt O60658); test: PDE isoform selectivity, IMAP FP assay; type: biochemical; conditions: read-out: % inhibition at 50 μM, PDE8A (cAMP)
Method in brief: as §1

PDE2A = PDE2A (Homo sapiens, UniProt O00408); test: PDE isoform selectivity, IMAP FP assay; type: biochemical
Sequence of PDE2A (O00408 whole entry, canonical isoform): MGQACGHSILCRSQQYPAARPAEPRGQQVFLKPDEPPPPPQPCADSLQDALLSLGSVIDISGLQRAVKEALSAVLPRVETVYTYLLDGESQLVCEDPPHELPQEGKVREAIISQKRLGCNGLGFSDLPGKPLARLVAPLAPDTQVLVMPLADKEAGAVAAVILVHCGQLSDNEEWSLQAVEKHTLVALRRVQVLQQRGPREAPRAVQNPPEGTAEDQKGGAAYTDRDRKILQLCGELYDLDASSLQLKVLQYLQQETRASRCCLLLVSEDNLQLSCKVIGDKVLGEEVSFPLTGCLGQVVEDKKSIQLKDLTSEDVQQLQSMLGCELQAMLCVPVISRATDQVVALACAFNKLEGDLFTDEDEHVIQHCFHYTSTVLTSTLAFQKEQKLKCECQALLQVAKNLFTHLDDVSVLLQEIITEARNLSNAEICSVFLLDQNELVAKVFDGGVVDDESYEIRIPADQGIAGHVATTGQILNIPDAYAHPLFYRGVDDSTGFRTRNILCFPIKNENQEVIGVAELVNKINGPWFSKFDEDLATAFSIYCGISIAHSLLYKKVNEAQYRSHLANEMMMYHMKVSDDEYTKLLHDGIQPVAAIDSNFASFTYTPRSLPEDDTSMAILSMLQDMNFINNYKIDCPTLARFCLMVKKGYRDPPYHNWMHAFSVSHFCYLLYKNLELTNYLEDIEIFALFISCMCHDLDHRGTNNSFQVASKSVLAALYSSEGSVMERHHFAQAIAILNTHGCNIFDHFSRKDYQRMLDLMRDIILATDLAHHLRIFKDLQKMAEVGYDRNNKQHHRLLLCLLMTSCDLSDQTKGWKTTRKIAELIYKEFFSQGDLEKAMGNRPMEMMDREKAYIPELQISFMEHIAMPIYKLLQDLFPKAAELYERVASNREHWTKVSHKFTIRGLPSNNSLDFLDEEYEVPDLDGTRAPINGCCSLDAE

PDE11A = PDE11A (Homo sapiens, UniProt Q9HCR9); test: PDE isoform selectivity, IMAP FP assay; type: biochemical
Method in brief: as §1

PDE3B = PDE3B (Homo sapiens, UniProt Q13370); test: PDE isoform selectivity, IMAP FP assay; type: biochemical
Sequence of PDE3B (Q13370 whole entry, canonical isoform): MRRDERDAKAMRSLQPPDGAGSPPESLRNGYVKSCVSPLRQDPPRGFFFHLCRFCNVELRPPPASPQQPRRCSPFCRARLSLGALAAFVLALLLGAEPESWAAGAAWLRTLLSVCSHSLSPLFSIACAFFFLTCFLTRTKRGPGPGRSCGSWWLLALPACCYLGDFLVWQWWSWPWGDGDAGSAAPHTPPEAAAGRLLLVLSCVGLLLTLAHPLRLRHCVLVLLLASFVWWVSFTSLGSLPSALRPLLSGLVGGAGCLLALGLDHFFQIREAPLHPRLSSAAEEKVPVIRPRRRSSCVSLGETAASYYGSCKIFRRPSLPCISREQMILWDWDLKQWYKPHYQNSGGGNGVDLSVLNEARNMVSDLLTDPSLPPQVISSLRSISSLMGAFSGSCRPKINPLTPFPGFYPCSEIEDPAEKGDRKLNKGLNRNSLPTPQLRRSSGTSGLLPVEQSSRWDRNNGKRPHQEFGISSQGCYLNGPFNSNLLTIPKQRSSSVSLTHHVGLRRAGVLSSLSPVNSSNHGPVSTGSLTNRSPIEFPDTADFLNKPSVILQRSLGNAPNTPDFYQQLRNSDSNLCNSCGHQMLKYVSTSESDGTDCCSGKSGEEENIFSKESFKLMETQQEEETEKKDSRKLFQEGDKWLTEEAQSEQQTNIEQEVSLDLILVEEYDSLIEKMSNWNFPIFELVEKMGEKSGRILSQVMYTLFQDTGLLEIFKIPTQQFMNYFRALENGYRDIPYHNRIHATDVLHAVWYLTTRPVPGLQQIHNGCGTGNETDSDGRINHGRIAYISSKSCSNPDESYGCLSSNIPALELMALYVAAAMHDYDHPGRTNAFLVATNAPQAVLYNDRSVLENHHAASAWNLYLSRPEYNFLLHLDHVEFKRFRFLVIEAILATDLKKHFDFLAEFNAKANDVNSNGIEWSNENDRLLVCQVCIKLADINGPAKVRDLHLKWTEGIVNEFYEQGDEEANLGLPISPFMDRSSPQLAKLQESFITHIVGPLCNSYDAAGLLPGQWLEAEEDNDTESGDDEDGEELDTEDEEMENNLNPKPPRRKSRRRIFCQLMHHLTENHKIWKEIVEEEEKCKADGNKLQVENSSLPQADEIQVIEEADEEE
Method in brief: as §1

PDE4B2 = PDE4B2 (Homo sapiens, UniProt Q07343); test: PDE isoform selectivity, IMAP FP assay; type: biochemical; conditions: read-out: % inhibition at 50 μM, PDE4B2 (cAMP)
Method in brief: as §1

IC50 (human recombinant PDE5): 2700 nM
inhibition at 50 µM (human recombinant PDE5; read-out: % inhibition at 50 μM, PDE5A (cGMP)): 97%
inhibition at 50 µM (human recombinant PDE5; read-out: PDE5 % inh at 50 (μM)): 97%
inhibition at 50 µM (PDE7A): 9.1%
inhibition at 50 µM (PDE10A; read-out: % inhibition at 50 μM, PDE10A (cAMP)): 3.6%
inhibition at 50 µM (PDE10A; read-out: % inhibition at 50 μM, PDE10A (cGMP)): 4.5%
inhibition at 50 µM (PDE6C): 16.2%
inhibition at 50 µM (PDE9A): 10.7%
inhibition at 50 µM (PDE3A; read-out: % inhibition at 50 μM, PDE3A (cAMP)): 12.4%
inhibition at 50 µM (PDE3A; read-out: % inhibition at 50 μM, PDE3A (cGMP)): 36.2%
inhibition at 50 µM (PDE1A; read-out: % inhibition at 50 μM, PDE1A (cAMP)): 2.6%
inhibition at 50 µM (PDE1A; read-out: % inhibition at 50 μM, PDE1A (cGMP)): 22%
inhibition at 50 µM (PDE8A): 4%
inhibition at 50 µM (PDE2A; read-out: % inhibition at 50 μM, PDE2A (cAMP)): 5.6%
inhibition at 50 µM (PDE2A; read-out: % inhibition at 50 μM, PDE2A (cGMP)): 19.9%
inhibition at 50 µM (PDE11A; read-out: % inhibition at 50 μM, PDE11A (cAMP)): 0.9%
inhibition at 50 µM (PDE11A; read-out: % inhibition at 50 μM, PDE11A (cGMP)): 5.9%
inhibition at 50 µM (PDE3B; read-out: % inhibition at 50 μM, PDE3B (cAMP)): 6.7%
inhibition at 50 µM (PDE3B; read-out: % inhibition at 50 μM, PDE3B (cGMP)): 15.7%
inhibition at 50 µM (PDE4B2): 1.6%
SMILES: CC(C)(C)C1=NN(c2ccc(C(=O)O)cc2)C(c2ccc(Cl)cc2Cl)C1 (centres unmarked) [Compound 11, 4-(3-(tert-Butyl)-5-(2,4-dichlorophenyl)-4,5-dihydro-1H-pyrazol-1-yl) benzoic acid]
relative potency/efficacy in increasing intracellular cGMP levels ([1]; comparison among tadalafil, celecoxib, 11 and 19): substantially higher efficacy; also recorded: higher cellular potency
intracellular cGMP levels (luminescence), concentration dependence ([1]; pretreated with sodium nitroprusside): concentration-dependent increase
effect on activity of all other PDE isozymes [2]: without significantly affecting the activity
